From ChEMBL document CHEMBL1154978, “Sesquiterpenes from Maytenus jelskii as potential cancer chemopreventive agents” (J Nat Prod, 2010)
Calls of active or inactive are those of the source. The calls are words filed in the database; no cut-off is given here.

How the values were obtained:
Raji [1] = test: Inhibition of TPA-induced EBV early antigen activation in human Raji cells at 10 molar ratio after 48 hrs relative to TPA by indirect immunofluorescence technique; assay type: cell-based; set-up: scale not given: the % may be the effect or the level left; conditions: human gammaherpesvirus 4
Raji [2] = test: Inhibition of TPA-induced EBV early antigen activation in human Raji cells at 100 molar ratio after 48 hrs relative to TPA by indirect immunofluorescence technique; assay type: cell-based; set-up: scale not given: the % may be the effect or the level left; conditions: human gammaherpesvirus 4
Raji [3] = test: Cytotoxicity against human Raji cells carrying EBV genome by trypan blue staining method; assay type: cell-based; set-up: concentration or dose not given beside the values
In short: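 Raji cells grown in RPMI-1640 with 10% FBS and exposed for 48 h at 37 °C to n-butyric acid (4 mmol), TPA (32 pmol) and test compound in DMSO. Viability of treated cells was read by Trypan Blue staining.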

Raji [4] = test: Inhibition of TPA-induced EBV early antigen activation in human Raji cells at 500 molar ratio after 48 hrs relative to TPA by indirect immunofluorescence technique; assay type: cell-based; set-up: scale not given: the % may be the effect or the level left; conditions: human gammaherpesvirus 4
Raji [5] = test: Inhibition of TPA-induced EBV early antigen activation in human Raji cells at 1000 molar ratio after 48 hrs relative to TPA by indirect immunofluorescence technique; assay type: cell-based; set-up: scale not given: the % may be the effect or the level left; conditions: human gammaherpesvirus 4
Mus musculus [6] = test: Inhibition of DMBA-induced/TPA-promoted carcinogenesis in ICR mouse assessed as reduction of papilloma-bearing mice at 85 nmol administered 1 hr before TPA treatment measured after 15 weeks
Mus musculus [7] = test: Inhibition of DMBA-induced/TPA-promoted carcinogenesis in ICR mouse assessed as reduction of papilloma-bearing mice at 85 nmol administered 1 hr before TPA treatment measured after 20 weeks
Mus musculus [8] = test: Inhibition of DMBA-induced/TPA-promoted carcinogenesis in ICR mouse assessed as reduction of papilloma-bearing mice at 85 nmol administered 1 hr before TPA treatment measured after 10 weeks
Mus musculus [9] = test: Inhibition of DMBA-induced/TPA-promoted carcinogenesis in ICR mouse assessed as reduction in number of skin papillomas per mouse at 85 nmol administered 1 hr before TPA treatment measured after 20 weeks; assay type: functional, organism-based
In short: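 Female SPF ICR mice, 6 weeks old, 15 per group, with shaved backs. Initiation was a single topical dose of DMBA (100 µg, 390 nmol) in 0.1 mL acetone. From one week later, TPA (1 µg, 1.7 nmol) in acetone was applied twice weekly. Compound (85 nmol in 0.1 mL acetone) was applied topically 1 h before each TPA dose. Papillomas per mouse were recorded weekly for 20 weeks.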

Question: CC(=O)O[C@H]1[C@H](OC(=O)c2ccccc2)[C@@]2(C)[C@@H](OC(=O)/C=C/c3ccccc3)C[C@@H]3[C@@H](O)[C@]2(OC3(C)C)[C@@](C)(O)[C@H]1OC(C)=O was tested. Which Activity (Raji [1]) did it give?
Answer: 100%

Question: What about the Activity (Raji [2]) of the same compound?
Answer: 85.2%

Question: And the Activity (Raji [3])?
Answer: 60%

Question: And the Activity (Raji [4])?
Answer: 51.3%

Question: And the Activity (Raji [5])?
Answer: 10.1%

Question: Which results are given for CC(=O)O[C@H]1[C@H](OC(=O)c2ccccc2)[C@@]2(C)[C@@H](OC(=O)c3ccccc3)C[C@@H]3[C@@H](OC(C)=O)[C@]2(OC3(C)C)[C@@](C)(O)[C@H]1O [2BETA,3BETA,4BETA,TRIHYDROXYCELARBICO]?
Answer: Activity (Raji [1]): 98.6%; Papilloma-bearing mice % (Mus musculus [6]): 53.3%; Papilloma-bearing mice % (Mus musculus [7]): 90%; Papilloma-bearing mice % (Mus musculus [8]): 20%; Activity (Raji [2]): 77.5%; Activity (Raji [3]): 60%; Activity (Raji [4]): 33.2%; Activity (Raji [5]): 0%; Activity (Mus musculus [9]): Active

Question: With CC(=O)O[C@H]1[C@H](OC(=O)c2ccccc2)[C@@]2(C)[C@@H](OC(=O)/C=C/c3ccccc3)C[C@@H]3C[C@]2(OC3(C)C)[C@@](C)(O)[C@H]1OC(C)=O as the compound, how does the Activity (Raji [1]) read?
Answer: 100%

Question: And the Activity (Raji [2])?
Answer: 86.3%

Question: What about the Activity (Raji [3]) of the same compound?
Answer: 60%

Question: And the Activity (Raji [4])?
Answer: 53.2%

Question: And the Activity (Raji [5])?
Answer: 11.8%

Question: With CC1=C(/C=C/C(C)=C/C=C/C(C)=C/C=C/C=C(C)/C=C/C=C(C)/C=C/C2=C(C)CCCC2(C)C)C(C)(C)CCC1 [BETA CAROTENE] as the compound, how does the Activity (Raji [1]) read?
Answer: 100%

Question: And the Activity (Raji [3])?
Answer: 70%

Question: What about the Activity (Raji [4]) of the same compound?
Answer: 33.3%

Question: And the Activity (Raji [5])?
Answer: 8.6%

Question: Which Activity (Raji [1]) does the source give for CC(=O)O[C@H]1[C@H](OC(=O)c2ccccc2)[C@@]2(C)[C@@H](OC(=O)c3ccccc3)C[C@@H]3[C@@H](OC(=O)c4ccccc4)[C@]2(OC3(C)C)[C@@](C)(O)[C@H]1O here?
Answer: 100%

Question: And the Activity (Raji [2])?
Answer: 87.1%

Question: What about the Activity (Raji [3]) of the same compound?
Answer: 60%

Question: And the Activity (Raji [4])?
Answer: 54.2%

Question: And the Activity (Raji [5])?
Answer: 13.7%

Question: How did the Activity (Raji [1]) turn out when CC(=O)O[C@H]1[C@H](OC(=O)c2ccccc2)[C@@]2(C)[C@@H](OC(=O)/C=C/c3ccccc3)C[C@@H]3[C@@H](OC(C)=O)[C@]2(OC3(C)C)[C@@](C)(O)[C@H]1OC(C)=O was run?
Answer: 100%

Question: What about the Activity (Raji [2]) of the same compound?
Answer: 87.4%

Question: What about the Activity (Raji [3]) of the same compound?
Answer: 60%

Question: And the Activity (Raji [4])?
Answer: 39.6%

Question: And the Activity (Raji [5])?
Answer: 8.9%

Question: What does the source list for CC(=O)O[C@H]1[C@H](OC(=O)c2ccccc2)[C@@]2(C)[C@@H](OC(=O)/C=C/c3ccccc3)C[C@@H]3[C@@H](O)[C@]2(OC3(C)C)[C@@](C)(O)[C@H]1O?
Answer: Activity (Raji [1]): 100%; Activity (Raji [2]): 85.2%; Activity (Raji [3]): 60%; Activity (Raji [4]): 35.2%; Activity (Raji [5]): 5.3%

Question: How did the Activity (Raji [1]) turn out when CC(=O)O[C@H]1[C@H](OC(=O)c2ccccc2)[C@@]2(C)[C@@H](OC(=O)c3ccccc3)C[C@@H]3[C@@H](OC(C)=O)[C@]2(OC3(C)C)[C@@](C)(O)[C@H]1OC(=O)c1cccnc1 was run?
Answer: 100%

Question: And the Activity (Raji [2])?
Answer: 87.6%

Question: What about the Activity (Raji [3]) of the same compound?
Answer: 60%

Question: And the Activity (Raji [4])?
Answer: 36.6%

Question: What about the Activity (Raji [5]) of the same compound?
Answer: 7.5%

Question: For CC(=O)O[C@H]1[C@H](OC(=O)c2ccccc2)[C@@]2(C)[C@@H](OC(=O)/C=C/c3ccccc3)C[C@@H]3[C@@H](OC(C)=O)[C@]2(OC3(C)C)[C@@](C)(O)[C@H]1O, which Activity (Raji [1]) is on record?
Answer: 100%

Question: What about the Activity (Raji [2]) of the same compound?
Answer: 84.3%

Question: What about the Activity (Raji [3]) of the same compound?
Answer: 60%

Question: What about the Activity (Raji [4]) of the same compound?
Answer: 50.1%

Question: What about the Activity (Raji [5]) of the same compound?
Answer: 9.3%

Question: Which results are given for CC(=O)O[C@H]1[C@H](OC(=O)c2ccccc2)[C@@]2(C)[C@@H](OC(=O)/C=C/c3ccccc3)C[C@@H]3C[C@]2(OC3(C)C)[C@@](C)(O)[C@H]1O?
Answer: Activity (Raji [1]): 100%; Activity (Raji [2]): 86.2%; Activity (Raji [3]): 60%; Activity (Raji [4]): 52%; Activity (Raji [5]): 10.9%
